M5 PAM: human M5 muscarinic receptor positive allosteric modulators, primary screen, CHO-K1 cells, Fluo-8 calcium fluorescence; Muscarinic acetylcholine receptor M5 (Homo sapiens), P08912; CHO-K1 hM5, ACh EC20 PAM; 0% = ACh EC20, 100% = ACh EC100; activation, % at 3 µM; hit rate 0.3% among 360,000; AID 624038, 2012;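 active = activation above the run cutoff, the mean activation of all test compounds plus 3 SD, cut at about 18% in these data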
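Assay system: CHO-K1 hM5 cells / Incubation: Fluo-8 loading 80 min at 37 °C plus 30 min room temperature / Technique: Fluo-8 calcium dye fluorescence, kinetic read / Repeats: single replicate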
CHRM5 agonist: human M5 muscarinic receptor agonists, primary screen, CHO-K1 cells, Fluo-8 calcium fluorescence. Muscarinic acetylcholine receptor M5 (Homo sapiens), P08912. CHO-K1 hM5 cells; 0% DMSO wells, 100% maximal acetylcholine response. activation, % at 3 µM. hit rate 0.19% among 360,000. AID 624037, 2012;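 active = activation above the run's mean over test compounds plus 3 SD, cut at about 23% in these data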;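 also: signal is peak over basal fluorescence ratio across the kinetic read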
CHRM4 antagonist: human M4 muscarinic receptor antagonists, primary screen, CHO cells, Fluo-8 calcium fluorescence. Muscarinic acetylcholine receptor M4 (Homo sapiens), P08173. CHO-hM4 cells, ACh EC80. inhibition, % at 3 µM. hit rate 0.73% among 360,000;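 active = inhibition above its plate's cutoff, the mean inhibition of sample wells plus 3 SD, cut at about 27% in these data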
Target sequence (P08173 whole entry, looked up): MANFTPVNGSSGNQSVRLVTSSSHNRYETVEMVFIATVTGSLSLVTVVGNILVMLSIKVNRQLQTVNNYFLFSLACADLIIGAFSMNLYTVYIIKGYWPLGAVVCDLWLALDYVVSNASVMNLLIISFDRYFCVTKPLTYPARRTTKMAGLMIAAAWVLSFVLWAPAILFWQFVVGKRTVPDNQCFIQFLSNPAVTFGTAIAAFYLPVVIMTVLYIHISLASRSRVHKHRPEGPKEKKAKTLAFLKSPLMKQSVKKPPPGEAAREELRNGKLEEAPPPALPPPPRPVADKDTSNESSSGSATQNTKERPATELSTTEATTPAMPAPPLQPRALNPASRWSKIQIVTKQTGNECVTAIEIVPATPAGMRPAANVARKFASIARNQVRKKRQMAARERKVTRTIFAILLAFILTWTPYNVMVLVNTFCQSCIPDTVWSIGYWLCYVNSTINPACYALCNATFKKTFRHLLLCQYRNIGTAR
M4 PAM: human M4 muscarinic receptor positive allosteric modulators, primary screen, CHO-K1 cells, Fluo-8 calcium fluorescence; Muscarinic acetylcholine receptor M4 (Homo sapiens), P08173; CHO-K1 hM4/Gqi5, ACh EC20; 0% = ACh EC20, 100% = maximal ACh; activation, % at 3 µM; hit rate 0.4% among 360,000; AID 624126, 2012;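 active = activation above its plate's cutoff, the mean activation of sample wells plus 3 SD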
M4 ag: human M4 muscarinic receptor agonists, primary screen, CHO-K1 cells, Fluo-8 calcium fluorescence | activation, % at 3 µM | hit rate 0.14% among 360,000 | CHO-K1 hM4/Gqi5; vehicle 0%, full acetylcholine response 100% | AID 624127, 2012 | Muscarinic acetylcholine receptor M4 (Homo sapiens), P08173;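 active = activation above the run mean over all test wells plus 3 SD, cut at about 32% in these data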;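 also: peak over basal fluorescence ratio per well then scaled between controls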
CHRM5 antagonist: human M5 muscarinic receptor antagonists, primary screen, CHO cells, Fluo-8 calcium fluorescence. hit rate 0.59% among 360,000. inhibition, % at 3 µM. Muscarinic acetylcholine receptor M5 (Homo sapiens), P08912. AID 624040, 2012. CHO-hM5 cells, ACh EC80;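 active = inhibition above a per-plate cutoff, the mean of that plate's test compounds plus 3 SD, cut at about 27% in these data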
A number is an active result. Sampled rows, rich in hits. Any-hit rate of the full collection: about 1.9%.

`COc1ccc(N=C2CCS(=O)(=O)c3sccc32)cc1` gave M5 PAM inactive, CHRM5 agonist inactive, CHRM4 antagonist inactive, M4 PAM inactive, M4 ag inactive and CHRM5 antagonist inactive.
For O=C(NN=Cc1c(O)ccc2ccccc12)c1ccncc1 the results were M5 PAM inactive, CHRM5 agonist 46, CHRM4 antagonist inactive, M4 PAM inactive, M4 ag inactive and CHRM5 antagonist inactive.
`O=C(C1CCCC1)N1CCN(S(=O)(=O)c2ccc(F)c(F)c2F)CC1` gave M5 PAM inactive, CHRM5 agonist inactive, CHRM4 antagonist inactive, M4 PAM inactive, M4 ag inactive and CHRM5 antagonist inactive.
Screening CCc1ccc(C2CC(c3ccccc3)Nc3nc(N)nn32)cc1 (stereo not drawn) returned M5 PAM inactive, CHRM5 agonist inactive, CHRM4 antagonist inactive, M4 PAM inactive, M4 ag inactive and CHRM5 antagonist inactive.
For CC[N+](C)(C)CCN(Cc1ccc(Cl)cc1)c1ccccn1 the results were M5 PAM inactive, CHRM5 agonist inactive, CHRM4 antagonist inactive, M4 PAM inactive, M4 ag inactive and CHRM5 antagonist 47.
`CCN(CCCNC(=O)CNC(=O)c1nn(-c2ccc(OC)cc2)c(=O)c2ccccc12)c1cccc(C)c1` gave M5 PAM inactive, CHRM5 agonist inactive, CHRM4 antagonist inactive, M4 PAM inactive, M4 ag inactive and CHRM5 antagonist 29.
Screening CCOC(=O)C1CCCN(C(=O)c2cccc3ccccc23)C1 (stereo not drawn) returned M5 PAM inactive, CHRM5 agonist inactive, CHRM4 antagonist inactive, M4 PAM inactive, M4 ag inactive and CHRM5 antagonist inactive.
Screening CC(=O)Nc1ccc(OCCCN2CCC(C(O)(c3ccccc3)c3ccccc3)CC2)cc1 returned M5 PAM inactive, CHRM5 agonist inactive, CHRM4 antagonist 86, M4 PAM inactive, M4 ag inactive and CHRM5 antagonist 64.
For Cc1ccc(Cn2nnc(C(=O)Nc3cccc(C)c3C)c2N)cc1 the results were M5 PAM inactive, CHRM5 agonist 37.8, CHRM4 antagonist inactive, M4 PAM inactive, M4 ag 53.4 and CHRM5 antagonist inactive.
Screening Cc1cc(NC(=O)c2ccc(F)cc2)n(CCOC(=O)c2ccc(F)cc2)n1 returned M5 PAM inactive, CHRM5 agonist inactive, CHRM4 antagonist inactive, M4 PAM inactive, M4 ag inactive and CHRM5 antagonist inactive.
Screening Cc1cccn2c(=O)c(/C=C(\C#N)C(N)=O)c(N3CCN(Cc4ccc5c(c4)OCO5)CC3)nc12 returned M5 PAM inactive, CHRM5 agonist inactive, CHRM4 antagonist 40, M4 PAM inactive, M4 ag inactive and CHRM5 antagonist inactive.
For CC(=O)Oc1ccc2c(c1)Oc1cc(OC(C)=O)ccc1C21OC(=O)c2ccccc21 the results were M5 PAM inactive, CHRM5 agonist active, CHRM4 antagonist 101, M4 PAM inactive, M4 ag 865 and CHRM5 antagonist 102.
CCNS(=O)(=O)c1ccc(OCCNS(C)(=O)=O)cc1 was read as M5 PAM inactive, CHRM5 agonist inactive, CHRM4 antagonist inactive, M4 PAM inactive, M4 ag inactive and CHRM5 antagonist inactive.
`COc1ccc(NC(=O)CCNC(=O)C2CCN(S(=O)(=O)c3ccc(OC)cc3)CC2)cc1` gave M5 PAM inactive, CHRM5 agonist inactive, CHRM4 antagonist inactive, M4 PAM inactive, M4 ag inactive and CHRM5 antagonist inactive.
Screening Cc1ccc(C2N3CC4([N+](=O)[O-])CN2CC([N+](=O)[O-])(C3)C4(C)C)cc1 (stereo not drawn) returned M5 PAM inactive, CHRM5 agonist inactive, CHRM4 antagonist inactive, M4 PAM inactive, M4 ag inactive and CHRM5 antagonist inactive.
`CN(NS(=O)(=O)c1ccc(Br)cc1)c1nc(C(F)(F)F)nc2ccccc12` gave M5 PAM inactive, CHRM5 agonist inactive, CHRM4 antagonist inactive, M4 PAM inactive, M4 ag inactive and CHRM5 antagonist 29.
NS(=O)(=O)c1cc(C(=O)NC2CCSc3ccccc32)ccc1Cl (stereo not drawn) was read as M5 PAM inactive, CHRM5 agonist inactive, CHRM4 antagonist inactive, M4 PAM inactive, M4 ag inactive and CHRM5 antagonist inactive.
`CCOc1ccccc1NC(=O)c1cccc(N2C(=O)CCC2=O)c1` gave M5 PAM inactive, CHRM5 agonist inactive, CHRM4 antagonist inactive, M4 PAM inactive, M4 ag inactive and CHRM5 antagonist inactive.
`CCN1CCN(c2cc(C)c3cc(NC(=O)c4cccs4)ccc3n2)CC1` gave M5 PAM inactive, CHRM5 agonist inactive, CHRM4 antagonist inactive, M4 PAM inactive, M4 ag inactive and CHRM5 antagonist inactive.
For CN(C)c1ccc2nc3c(=O)[nH]c(=O)nc-3n(CC(O)C(O)C(O)CO)c2c1 (stereo not drawn) the results were M5 PAM inactive, CHRM5 agonist inactive, CHRM4 antagonist inactive, M4 PAM inactive, M4 ag 48 and CHRM5 antagonist inactive.
COc1ccc(OCc2cc(C(=O)N3CCN(C4CCCC4)CC3)no2)c(Cl)c1 was read as M5 PAM inactive, CHRM5 agonist inactive, CHRM4 antagonist inactive, M4 PAM inactive, M4 ag inactive and CHRM5 antagonist inactive.
CCN(CC)CCOC(=O)c1ccc(Cl)cc1 was read as M5 PAM inactive, CHRM5 agonist inactive, CHRM4 antagonist inactive, M4 PAM inactive, M4 ag inactive and CHRM5 antagonist inactive.
Screening O=C(Nc1ccc(-c2nnc3n2CCCCC3)cc1)c1cnccn1 returned M5 PAM inactive, CHRM5 agonist inactive, CHRM4 antagonist inactive, M4 PAM inactive, M4 ag inactive and CHRM5 antagonist inactive.
O=C(NCc1ccco1)C1c2ccccc2Oc2ccccc21 was read as M5 PAM inactive, CHRM5 agonist inactive, CHRM4 antagonist 27.1, M4 PAM inactive, M4 ag inactive and CHRM5 antagonist inactive.
`O=[N+]([O-])c1ccc(Oc2ccc(S(=O)(=O)Nc3ccccc3)cc2)cc1` gave M5 PAM inactive, CHRM5 agonist inactive, CHRM4 antagonist 53, M4 PAM inactive, M4 ag 39 and CHRM5 antagonist 43.
Screening CCC(C)[C@H](NC(=O)N1CC(=O)Nc2ccccc21)C(=O)N1CCC[C@@H]1C(=O)O (stereo partly drawn) returned M5 PAM inactive, CHRM5 agonist inactive, CHRM4 antagonist inactive, M4 PAM inactive, M4 ag inactive and CHRM5 antagonist inactive.
Screening CCc1ccc(NC(=O)CS(=O)CC(=O)Nc2ccc(F)cc2F)cc1 (stereo not drawn) returned M5 PAM inactive, CHRM5 agonist inactive, CHRM4 antagonist inactive, M4 PAM 31, M4 ag inactive and CHRM5 antagonist inactive.

Screening results deposited in PubChem BioAssay by The Scripps Research Institute Molecular Screening Center.
